This note sets out measurements from ChEMBL document CHEMBL2417459, “Chrysophaentins are competitive inhibitors of FtsZ and inhibit Z-ring formation in live bacteria” (Bioorg Med Chem, 2013).

For assay [1], the system named is Escherichia coli. As to the kind of experiment: Inhibition of recombinant Escherichia coli FtsZ GTPase activity expressed in Escherichia coli BL21 (DE3) assessed as production of inorganic phosphate up to 600 uM after 10 mins by malachite green-phosphomolybdate colorimetric assay in presence of triton X-100. The method in brief: (§1)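 Recombinant EcFtsZ, purified by ammonium sulfate precipitation, ion exchange and gel filtration, used at 2 µM with 0.25 mM GTP in 50 mM MES pH 6.0, 100 mM KCl, 5 mM MgCl2. Incubated 10 min at 23 °C with serially diluted inhibitor. Pi read at 635 nm by malachite green-phosphomolybdate against a standard curve to give IC50. Triton X-100 at 0.01% where stated.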

The target in assay [2] is T1, Cell division protein FtsZ (Staphylococcus aureus) (UniProt P0A031).
T1 sequence (whole entry): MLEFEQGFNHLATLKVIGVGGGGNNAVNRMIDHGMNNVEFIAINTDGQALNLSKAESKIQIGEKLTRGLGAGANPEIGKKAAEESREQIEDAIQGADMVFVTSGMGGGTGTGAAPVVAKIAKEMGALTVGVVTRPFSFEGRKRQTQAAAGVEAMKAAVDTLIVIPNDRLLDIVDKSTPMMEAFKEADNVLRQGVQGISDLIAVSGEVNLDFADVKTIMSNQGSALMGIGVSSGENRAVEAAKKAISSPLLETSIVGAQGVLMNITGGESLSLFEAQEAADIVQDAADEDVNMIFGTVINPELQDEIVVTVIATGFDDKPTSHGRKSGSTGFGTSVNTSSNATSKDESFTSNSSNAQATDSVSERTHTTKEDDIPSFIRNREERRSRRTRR
The assay can be described thus: Inhibition of recombinant Staphylococcus aureus FtsZ GTPase activity expressed in Escherichia coli BL21 (DE3) assessed as production of inorganic phosphate up to 600 uM after 20 mins by malachite green-phosphomolybdate colorimetric assay in presence of triton X-100. In outline: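 Recombinant SaFtsZ at 6 µM with 0.25 mM GTP in 50 mM MES pH 6.0, 100 mM KCl, 5 mM MgCl2, plus 0.01% Triton X-100. Incubated 20 min at 30 °C with serially diluted inhibitor. Pi measured at 635 nm by malachite green-phosphomolybdate against a standard curve.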

For assay [3], the system named is Escherichia coli. The assay can be described thus: Inhibition of C-terminal YFP-fused Escherichia coli FtsZ transformed in Escherichia coli envA1 assessed as Z ring formation at 125 uM after 30 to 60 mins by fluorescence microscopic analysis. In outline: (§2)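 envA1 carrying arabinose-inducible pFtsZ-YFP grown in LB with 20 µg/mL chloramphenicol at 37 °C to OD600 ~0.2, then induced with 0.4% L-arabinose for 30 min. Cells washed in PBS/tetracycline and resuspended in LB. 1 mL aliquots treated in 1% MeOH or 1% DMSO for 30 or 60 min. Imaged by confocal fluorescence (ex 488, em 558) plus DIC, 100× objective.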

For assay [4], the system named is Escherichia coli. The assay can be described thus: Inhibition of C-terminal YFP-fused Escherichia coli FtsZ cloned in Escherichia coli envA1 assessed as protein dispersion in from of patches throughout cytoplasm at 125 uM after 30 to 60 mins by fluorescence microscopic analysis. The method in brief:
as §2

Assay [5] can be described thus: Inhibition of recombinant Escherichia coli FtsZ GTPase activity expressed in Escherichia coli BL21 (DE3) assessed as production of inorganic phosphate after 10 mins by malachite green-phosphomolybdate colorimetric assay. In outline:
as §1

Assay [6] concerns the target T2, Cell division protein FtsZ (Staphylococcus aureus, UniProt P0A031).
T2 sequence (P0A031 whole entry): T1 sequence (whole entry)
The assay can be described thus: Inhibition of recombinant Staphylococcus aureus FtsZ GTPase activity expressed in Escherichia coli BL21 (DE3) assessed as production of inorganic phosphate after 20 mins by malachite green-phosphomolybdate colorimetric assay. In outline: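 SaFtsZ (recombinant; stored at −80 °C in 50 mM Tris pH 7.4, 50 mM KCl, 1 mM EDTA, 10% glycerol), 6 µM, with 0.25 mM GTP in 50 mM MES pH 6.0, 100 mM KCl, 5 mM MgCl₂. Run 20 min at 30 °C with serially diluted inhibitor. Pi read at 635 nm against a standard curve to give IC₅₀. DMSO control up to 8%.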

Assay [7] has as its system Escherichia coli. As to the kind of experiment: Antibacterial activity against Escherichia coli K12 C600 envA1 assessed as growth inhibition after 18 hrs by microbroth dilution method. The settings on record: envA1, 18 h. Background: In broth dilution the organism is exposed to a series of concentrations in liquid medium.
The test system of assay [8] is Escherichia coli. The assay can be described thus: Inhibition of C-terminal YFP-fused Escherichia coli FtsZ cloned in Escherichia coli envA1 assessed as mislocalization of protein in polar region at 4.9 uM after 30 to 60 mins by fluorescence microscopic analysis. The method in brief:
as §2

Assay [9] concerns the target T3, Cell division protein FtsZ (Bacillus subtilis) (UniProt A5Z1V5).
T3 sequence (whole entry): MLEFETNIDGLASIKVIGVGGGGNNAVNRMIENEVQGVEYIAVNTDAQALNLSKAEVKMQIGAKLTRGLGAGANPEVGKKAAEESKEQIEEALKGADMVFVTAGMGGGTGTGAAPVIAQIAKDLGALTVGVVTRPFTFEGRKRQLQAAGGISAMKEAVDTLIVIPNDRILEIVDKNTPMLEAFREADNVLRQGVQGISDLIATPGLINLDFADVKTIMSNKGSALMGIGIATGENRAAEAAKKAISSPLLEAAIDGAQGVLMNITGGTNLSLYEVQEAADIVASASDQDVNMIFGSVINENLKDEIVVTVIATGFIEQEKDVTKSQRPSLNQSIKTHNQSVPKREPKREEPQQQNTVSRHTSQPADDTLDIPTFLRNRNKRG
The assay can be described thus: Inhibition of Bacillus subtilis SU570 GFP-fused FtsZ assessed as perturbation of Z-ring formation at 12 uM after 60 mins by fluorescence microscopic analysis.

Assay [10] addresses T4, Cell division protein FtsZ (Bacillus subtilis, UniProt A5Z1V5).
T4 sequence (A5Z1V5 whole entry): T3 sequence (whole entry)
As to the kind of experiment: Inhibition of Bacillus subtilis FtsZ GTPase activity assessed as production of inorganic phosphate measured up to 60 mins by malachite green-phosphomolybdate colorimetric assay.

For assay [11], the system named is Escherichia coli. As to the kind of experiment: Inhibition of C-terminal YFP-fused Escherichia coli FtsZ cloned in Escherichia coli envA1 assessed as protein dispersion in from of patches throughout cytoplasm at 340 uM after 30 to 60 mins by fluorescence microscopic analysis. The method in brief: as §2
Assay [12] has as its system Escherichia coli. The assay can be described thus: Inhibition of C-terminal YFP-fused Escherichia coli FtsZ cloned in Escherichia coli envA1 assessed as Z ring formation at 340 uM after 30 to 60 mins by fluorescence microscopic analysis. The method in brief: as §2
Assay [13] addresses T3, Cell division protein FtsZ (Bacillus subtilis). As to the kind of experiment: Displacement of [3H]-GTP from Bacillus subtilis FtsZ assessed as equilibrium association constant by scintillation counting assay. In outline:
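Nucleotide-free B. subtilis FtsZ (70 nM) incubated with 3H-GTP (100 nM) and competitor. FtsZ-bound label measured by co-sedimentation and scintillation counting. 3H-GTP binding constant determined separately. Data fit to a simple competition model.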
For orientation: Loss of bound radioactivity is the signal in a displacement assay; it reports binding, not function.

Assay [14] shares this target. As to the kind of experiment: Displacement of mant-GTP from Bacillus subtilis FtsZ by fluorescence anisotropy analysis. The method in brief: (§3)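 Nucleotide-free B. subtilis FtsZ (380 nM) with mant-GTP (500 nM), titrated with competitor. Displacement read as the change in fluorescence anisotropy and fit by least squares to a simple competition model. GTP (150 µM) served as the displacement control.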
On the technique in general: Fluorescence polarisation rises when a labelled molecule tumbles more slowly, as on binding a larger partner.

Assay [15] shares this target. As to the kind of experiment: Displacement of mant-GTP from Bacillus subtilis FtsZ assessed as equilibrium association constant by fluorescence anisotropy analysis. In outline: as §3
The test system of assay [16] is Escherichia coli. The assay can be described thus: Inhibition of C-terminal YFP-fused Escherichia coli FtsZ cloned in Escherichia coli envA1 assessed as mislocalization of protein throughout cell at 120 uM after 30 to 60 mins by fluorescence microscopic analysis. The method in brief: as §2
In assay [17] the test system is Escherichia coli. As to the kind of experiment: Inhibition of C-terminal RFP-fused Escherichia coli FtsZ cloned in Escherichia coli envA1 assessed as intact red fluorescent Z-ring formation at 680 uM after 30 to 60 mins by fluorescence microscopic analysis. In outline:
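envA1 carrying arabinose-inducible pFtsZ-tdTomato (pFtsZ-RFP), induced and treated by the same protocol, 680 µM for 30 min. Red fluorescence imaged (ex 555, em 630) alongside the yellow channel and DIC at 30 and 60 min post induction.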

For assay [18], the system named is Escherichia coli. The assay can be described thus: Inhibition of C-terminal YFP-fused Escherichia coli FtsZ cloned in Escherichia coli envA1 assessed as mislocalization of protein throughout cell at 680 uM after 30 mins by fluorescence microscopic analysis. The method in brief:
as §2

Converted amounts (≈) assume the structure as drawn. The source made the active and inactive calls. The rule behind the calls is not given here.

Usually IC50 stands for the point on the concentration scale where inhibition reaches its midpoint. By MIC50 is commonly meant an inhibitory concentration at the 50% level, which refers to growth in some studies and to a panel of isolates in others. For `Oc1cc(O)c2c(c1)C/C(Cl)=C\Cc1cc(c(Cl)cc1O)Oc1c(O)cc(cc1O)C/C(Cl)=C\Cc1cc(c(Cl)cc1O)O2`, the inhibition result in [1], in [2], in assay [3] and in assay [4] was “Active” throughout. Besides, the half-inhibitory concentration (IC50) in [5] was found to be 9.9 µM; in [6] it was 67 µM. In addition, the MIC50 in assay [7] stood at 27 µM (≈ 18.3 µg/mL).
On to `Oc1ccc(Cl)cc1Cc1cc(Cl)cc(Cc2cc(Cl)ccc2O)c1O`, for which the inhibition entry in [8] was “Active”.
For the compound `COc1cc(C/C=C(/Cl)Cc2cc(O)cc(O)c2)c(OC)cc1Cl`, the inhibition result in [1], in [2], in assay [9], in assay [11] and in assay [12] was “Active” each time. Moreover, the results for the 50% inhibitory concentration (IC50) in [10], in assay [5] and in [6] were 70 µM, 37 µM and 38 µM, respectively. Moreover, the Ka in assay [13] was found to be 0.87 ×10⁵ /M; in assay [15] it was 1.5 ×10⁵ /M. Also, the inhibition result in assay [14] is “Dose-dependent effect”. In addition, in assay [7], the MIC50 turned out to be 84 µM (≈ 31 µg/mL).
As to `CCN(CC)CCNc1nc(/C=C/c2ccc(Cl)cc2)nc2cc3ccccc3cc12`, in [16], the inhibition entry is “Active”.
As to `COc1ccc2cc3[n+](cc2c1OC)CCc1cc2c(cc1-3)OCO2`, the inhibition result in [17] is “inactive”. For the same compound, the inhibition entry in [18] is “Active”.
